Reference: article PMC5679024 (ACS chemical neuroscience, 2017)
Blank lines part the entries; values can stand above or below the molecule they belong to. Non-standard residues stand in square brackets, D forms with d. Residues, ends and D or L forms follow the SMILES beside them.

B1: mMC3R with C-terminal NanoLuc or HaloTag (NanoBRET constructs) (receptor, mouse, UniProt P33033 1-323, looked up)
chain: MNSSCCLSSVSPMLPNLSEHPAAPPASNRSGSGFCEQVFIKPEVFLALGIVSLMENILVILAVVRNGNLHSPMYFFLCSLAAADMLVSLSNSLETIMIAVINSDSLTLEDQFIQHMDNIFDSMICISLVASICNLLAIAIDRYVTIFYALRYHSIMTVRKALTLIGVIWVCCGICGVMFIIYSESKMVIVCLITMFFAMVLLMGTLYIHMFLFARLHVQRIAVLPPAGVVAPQQHSCMKGAVTITILLGVFIFCWAPFFLHLVLIITCPTNPYCICYTAHFNTYLVLIMCNSVIDPLIYAFRSLELRNTFKEILCGCNSMNLG

Legend:
[1] = In vitro mouse serum stability assay; format: in vitro ADME; conditions: for half-life / remaining at 0.5 h: serum
[2] = molecular target: mouse melanocortin 3 receptor, mMC3R-Flag, stably expressed on HEK293 cells (mouse) (UniProt P33033)
[3] = molecular target: mouse melanocortin 4 receptor, wildtype mMC4R, stably expressed on HEK293 cells (mouse) (UniProt P56450)
male mice = experiment: ICV fasting-refeeding paradigm, energy homeostasis in TSE metabolic cages; format: in vivo, mouse; conditions: 5 nmol ICV
Summary of the method: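 Cannula-validated male mice were acclimated for one week in sealed TSE metabolic home cages (12 h light/dark, 23–25 °C) and tested in a cross-over design. Food was removed at lights out for a 22 h fast. At t=0, 2 h before lights out, mice received 5 nmol test compound or saline ICV and food was returned. Mice were watched visually for ≥2 h after dosing.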

FRET or BRET = molecular target: the molecule itself; experiment: FRET or BRET
[4] = molecular target: B1; experiment: FRET or BRET

- half-life [1]: 6 min
- remaining at 0.5 h [1]: ≤ 2%
Molecule: CC(=O)N[C@@H](Cc1cnc[nH]1)C(=O)N[C@H](Cc1ccccc1)C(=O)N[C@@H](CCCNC(=N)N)C(=O)N[C@@H](Cc1c[nH]c2ccccc12)C(=O)N1CCC[C@H]1C(=O)NCC(=O)N1CCC[C@H]1C(=O)NCC(=O)N1CCC[C@H]1C(=O)NCC(=O)N1CCC[C@H]1C(=O)NCC(=O)N1CCC[C@H]1C(=O)NCC(=O)N1CCC[C@H]1C(=O)NCC(N)=O [CJL-5-35-1, Ac-His-DPhe-Arg-Trp-(Pro-Gly)6-NH2] (Ac-H[dF]RWPGPGPGPGPGPG-NH2)

- half-life [1]: 6 min
- remaining at 0.5 h [1]: ≤ 2%
Molecule: CC(=O)N[C@@H](Cc1cnc[nH]1)C(=O)N[C@H](Cc1ccccc1)C(=O)N[C@@H](CCCNC(=N)N)C(=O)N[C@@H](Cc1c[nH]c2ccccc12)C(=O)N1CCC[C@H]1C(=O)NCC(=O)N1CCC[C@H]1C(=O)NCC(=O)N1CCC[C@H]1C(=O)NCC(=O)N1CCC[C@H]1C(=O)NCC(=O)N1CCC[C@H]1C(=O)NCC(=O)N1CCC[C@H]1C(=O)NCC(=O)N[C@@H](Cc1cnc[nH]1)C(=O)N[C@H](Cc1ccccc1)C(=O)N[C@@H](CCCNC(=N)N)C(=O)N[C@@H](Cc1c[nH]c2ccccc12)C(N)=O [CJL-1-31, Ac-His-DPhe-Arg-Trp-(Pro-Gly)6-His-DPhe-Arg-Trp-NH2] (Ac-H[dF]RWPGPGPGPGPGPGH[dF]RW-NH2)

- Agonist cAMP Based Alpha Screen Results EC50 (nM), stable mMC3R cells [2]: 0.21 nM
- Agonist cAMP Based Alpha Screen Results EC50 (nM), stable mMC4R cells [3]: 3.1 nM
Molecule: α-MSH (peptide)

- remaining at 72 h, 10 µM ([1]; mouse serum): 12%
- half-life [1]: 1010 min
- ambulatory activity (male mice; fasting-refeeding): No significant effects
Molecule: CC(=O)N[C@@H](Cc1cnc[nH]1)C(=O)N[C@H](Cc1ccccc1)C(=O)N[C@@H](CCCN=C(N)N)C(=O)N[C@@H](Cc1c[nH]c2ccccc12)C(N)=O [CJL-1-14, Ac-His-DPhe-Arg-Trp-NH2]
- adverse reactions, visual monitoring (male mice; at least 2 hours post treatment): no adverse reactions

- half-life [1]: 6 min
- remaining at 0.5 h [1]: ≤ 2%
Molecule: N=C(N)NCCC[C@H](NC(=O)[C@@H](Cc1ccccc1)NC(=O)[C@H](Cc1cnc[nH]1)NC(=O)CNC(=O)[C@@H]1CCCN1C(=O)CNC(=O)[C@@H]1CCCN1C(=O)CNC(=O)[C@@H]1CCCN1C(=O)CNC(=O)[C@@H]1CCCN1C(=O)CNC(=O)[C@@H]1CCCN1C(=O)CNC(=O)[C@@H]1CCCN1)C(=O)N[C@@H](Cc1c[nH]c2ccccc12)C(N)=O [CJL-1-41, (Pro-Gly)6-His-DPhe-Arg-Trp-NH2] (H-PGPGPGPGPGPGH[dF]RW-NH2)

Molecule: B1
- BRET ratio (FRET or BRET): 90 mBU

- BRET ratio [4]: 150 mBU
B2: mMC4R with C-terminal NanoLuc or HaloTag (NanoBRET constructs) (receptor, mouse, UniProt P56450 1-332, looked up)
chain: MNSTHHHGMYTSLHLWNRSSYGLHGNASESLGKGHPDGGCYEQLFVSPEVFVTLGVISLLENILVIVAIAKNKNLHSPMYFFICSLAVADMLVSVSNGSETIVITLLNSTDTDAQSFTVNIDNVIDSVICSSLLASICSLLSIAVDRYFTIFYALQYHNIMTVRRVGIIISCIWAACTVSGVLFIIYSDSSAVIICLISMFFTMLVLMASLYVHMFLMARLHIKRIAVLPGTGTIRQGTNMKGAITLTILIGVFVVCWAPFFLHLLFYISCPQNPYCVCFMSHFNLYLILIMCNAVIDPLIYALRSQELRKTFKEIICFYPLGGICELSSRY
- BRET ratio (FRET or BRET): 100 mBU
